KCNQ1 act: human KCNQ1 channel potentiation or activation. P51787. CHO-K1 KCNQ1, thallium flux FluxOR fluorescence; active compounds read high. B-score at 10 µM. 310,000 compounds, 0.35% hits;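 active means fluorescence ratio B-score, a plate-corrected score, at least three library SD, with initial intensity B-score within 5 SD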
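Test system: CHO-K1 cells stably expressing KCNQ1 / Medium: assay buffer / Also added: depolarizing K+/Tl+ stimulus, K2SO4 and Tl2SO4 each 12.5 mM in 5x stock / Incubation: 90 min dye loading and 20 min compound exposure, both at room temperature / Signal: thallium influx via FluxOR fluorescence, kinetic imaging / Evaluation: B score of baseline-normalized fluorescence ratio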
PHOSPHO1 inh: PHOSPHO1 (human) inhibition | recombinant PHOSPHO1, absorbance phosphatase assay | 290,000 compounds, 1.1% hits | inhibition, % at 13.3 µM | Q8TCT1; in the data active means inhibition above about 60%
KCNK9 inh: blocks the human KCNK9 two-pore domain potassium channel | Q9NPC2 | HEK293 KCNK9, FluxOR thallium flux fluorescence; active compounds read low | AID 488922 | 310,000 compounds, 1.2% hits | B-score at 10 µM;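 active means ratio B-score over 3 SD below the library mean, with starting fluorescence within 5 SD of its mean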;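 further: negative B-score means less thallium flux so channel inhibition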
hERG rescue: compounds protecting human hERG from proarrhythmic drug block; Q12809; CHO-hERG, FluxOR thallium flux, dofetilide IC70 present; activation (rescue from dofetilide block), less the hit threshold, % at 10 µM; 310,000 compounds, 0.51% hits; AID 1511;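 active means activation above the mean of controls blocked by dofetilide plus 5 SD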;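 further: thallium influx through hERG after potassium depolarization seen as dye fluorescence rise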
Target sequence (Q12809 whole entry, looked up): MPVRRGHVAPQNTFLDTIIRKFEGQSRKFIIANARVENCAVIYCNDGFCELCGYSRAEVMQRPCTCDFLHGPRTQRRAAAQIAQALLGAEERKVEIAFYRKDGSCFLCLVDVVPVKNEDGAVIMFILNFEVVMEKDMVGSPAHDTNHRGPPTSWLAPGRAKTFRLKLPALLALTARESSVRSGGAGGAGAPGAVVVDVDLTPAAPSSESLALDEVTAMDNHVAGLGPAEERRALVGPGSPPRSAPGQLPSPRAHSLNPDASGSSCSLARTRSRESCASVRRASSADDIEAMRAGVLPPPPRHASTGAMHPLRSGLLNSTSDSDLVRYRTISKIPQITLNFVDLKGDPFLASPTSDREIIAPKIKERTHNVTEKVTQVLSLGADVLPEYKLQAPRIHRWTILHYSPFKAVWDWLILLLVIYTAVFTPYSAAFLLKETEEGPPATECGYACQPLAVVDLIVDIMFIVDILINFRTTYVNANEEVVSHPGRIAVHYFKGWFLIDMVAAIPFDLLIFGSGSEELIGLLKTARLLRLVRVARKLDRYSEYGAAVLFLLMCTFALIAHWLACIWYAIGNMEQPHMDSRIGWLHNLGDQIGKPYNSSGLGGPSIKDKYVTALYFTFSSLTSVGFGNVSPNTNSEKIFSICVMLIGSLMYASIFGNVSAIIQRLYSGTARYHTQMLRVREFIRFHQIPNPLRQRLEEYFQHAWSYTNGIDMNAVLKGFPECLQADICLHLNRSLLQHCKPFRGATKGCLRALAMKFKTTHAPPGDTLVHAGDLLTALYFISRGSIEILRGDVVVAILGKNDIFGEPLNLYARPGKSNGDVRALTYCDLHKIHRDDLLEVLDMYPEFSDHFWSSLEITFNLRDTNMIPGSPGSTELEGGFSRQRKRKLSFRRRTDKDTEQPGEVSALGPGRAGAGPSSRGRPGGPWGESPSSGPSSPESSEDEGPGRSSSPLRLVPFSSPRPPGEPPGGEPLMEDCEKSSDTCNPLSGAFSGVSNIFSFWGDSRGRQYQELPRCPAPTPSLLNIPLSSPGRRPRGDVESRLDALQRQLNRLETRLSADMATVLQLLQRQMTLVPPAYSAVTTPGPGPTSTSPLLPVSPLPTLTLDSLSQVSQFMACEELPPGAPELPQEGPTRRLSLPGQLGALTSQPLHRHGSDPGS
KCNQ1 block: blocks the human KCNQ1 potassium channel | P51787 | 310,000 compounds, 1.3% hits | CHO-K1 KCNQ1, FluxOR thallium flux fluorescence; active compounds read high | B-score at 10 µM;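 active means compounds whose thallium flux B-score, printed positive for inhibition, exceeds three library SD while starting fluorescence stays within three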;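 further: channel opened by potassium depolarization with thallium stimulus after 20 min compound exposure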
KCNK3 block: human KCNK3 channel inhibition, primary screen; O14649; CHO-KCNK3 thallium flux, FluxOR fluorescence; active compounds read low; B-score at 10 µM; 340,000 compounds, 0.84% hits;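 active means B-score under library mean minus 4 SD, starting fluorescence ratio at most library mean plus 5 SD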;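 further: more negative B-score means stronger inhibition of thallium flux through KCNK3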
An asterisk follows results filed as active; i = inactive; x = no result shown. Rows were chosen to be rich in hits. Some 4% of all compounds tested hit in one or more screens of this group.

SMILES	KCNQ1 act	PHOSPHO1 inh	KCNK9 inh	hERG rescue	KCNQ1 block	KCNK3 block
COc1ccc2nc(N=Nc3ccc(O)c4ccccc34)sc2c1	18*	6	i	11*	i	i
CCOC(=O)C1=C(C)NC(C)=C(C(=O)OCC)C1c1ccccc1/C=C/C(=O)OC(C)(C)C	i	x	i	-10	8*	x
CCCCCCC(=O)Nc1nnc(CC)s1	i	-26	i	-9	i	i
C=CCNC(=O)c1ccc(OC)cc1	i	40	i	-7	i	i
Cc1c(C(Nc2ccccn2)c2ccc(Cl)cc2)c(=O)n(-c2ccccc2)n1C (stereo unspecified)	i	-41	-6.6*	-17	i	i
CCN(CC)CCCNC(=O)c1cn(CC)c2cc(N3CCN(C(=O)c4ccco4)CC3)c(F)cc2c1=O	i	29	i	-7	i	i
O=C(Nc1nc(-c2ccccc2)cs1)c1ccccc1F	i	x	i	-7	i	i
Cc1ccc(CN(C(=O)c2csnn2)C(C(=O)NC2CCCC2)c2ccc(C)o2)cc1 (stereo unspecified)	i	-1	-6.8*	-10	i	i
CCOC(=O)N1CCN(C(=O)c2cccc(S(=O)(=O)Nc3ccc(Br)cc3)c2)CC1	i	x	i	-14	i	i
Cn1c(SCC(=O)Nc2ccc3nc(SCC(=O)N4CCCC4)sc3c2)nnc1-c1ccc(N)cc1	x	67*	x	x	x	i
OC(CNCCc1ccc(C(F)(F)F)cc1)COc1cccc2ccccc12 (stereo unspecified)	i	-30	i	5.3*	i	i
COc1cccc(N2CC(=O)N(c3cccc(OC)c3)CC2=O)c1	i	60*	i	-6	i	i
Cc1ccccc1NC(=O)Cc1nc(CSc2nnc(C3CCCCC3)n2N)cs1	i	39	i	-3	i	i
CC(=O)c1cccc(NC(=S)NCCCCc2ccccc2)c1	i	-9	i	-9	6*	i
CCCCCC/C(C)=C1/SC(=S)NC1=O	126*	24	i	59*	i	i
CCCc1nc2c(s1)CCc1onc(-c3ccc(Br)cc3)c1-2	i	x	i	-9	i	i
CCN(C(=O)CSc1nnc(-c2ccco2)n1CC)c1c(N)n(Cc2ccccc2)c(=O)[nH]c1=O	x	x	x	x	x	i
O=C(c1nc2ccccn2c1CNCCn1ccc2ccccc21)N1CCOCC1	i	24	i	-8	i	i
O=C(NCCn1cccn1)c1ccc(OC2CCN(CCc3ccccc3)CC2)cc1	i	24	i	-10	i	i
O=C(COc1c(F)c(F)c(C(F)(F)F)c(F)c1F)Nc1ccc(N2CCOCC2)c(Cl)c1	i	0	i	-5	i	i
COc1ccc(C(=O)NC(=S)N(Cc2ccccc2)Cc2ccccc2)cc1	85*	-6	i	33*	i	i
Cc1c(C)c2ccc(OC(C)C(=O)NC3CC(C)(C)NC(C)(C)C3)cc2oc1=O (stereo unspecified)	i	70*	i	-5	i	i
COc1cc(/C=N/N=C(N)N)ccc1OCc1ccc(Cl)cc1	i	8	i	-32	13*	i
COc1ccc(CCNCC2C(Oc3ccc(Cl)cc3)C(=O)N2c2ccccc2C)cc1OC (stereo unspecified)	i	2	-6.8*	-13	i	i
COc1ccc(C2CC(c3ccccc3)=NN2c2ccc(C(N)=O)cc2)cc1 (stereo unspecified)	i	44	i	-8	10*	i
SMILES	KCNQ1 act	PHOSPHO1 inh	KCNK9 inh	hERG rescue	KCNQ1 block	KCNK3 block
Cc1ccccc1CSCC(=O)NNC(=S)NCC1CCCO1 (stereo unspecified)	i	-73	i	-14	i	i
CCOc1cccc(-c2nnc(SCC(=O)Nc3cc(OC)cc(OC)c3)n2N)c1	i	3	i	-2	i	i
COc1ccc2cc(C(c3nnnn3CCc3ccccc3)N3CCCC(C)C3)c(=O)[nH]c2c1 (stereo unspecified)	i	82*	i	-2	i	i
CCC(C(=O)Nc1cc(Cl)ccc1OC)c1ccccc1 (stereo unspecified)	i	-15	-7.3*	-5	i	i
O=c1c2ccccc2nc(N/N=C/c2c(O)ccc3ccccc23)n1O	i	66*	i	-11	i	i
Cc1cc(N2CCOCC2)ccc1/C=C\[N+](=O)[O-]	i	-8	i	-18	6*	i
COc1ccc(C2=NN(C(=O)c3ccccc3)C(c3ccccc3)C2)c(O)c1 (stereo unspecified)	i	6	i	-4	i	i
COc1cccc(/C=N/Nc2ccc(S(=O)(=O)O)cc2)c1O	i	92*	i	-8	i	i
CCOC(=O)NNc1ccc(C(F)(F)F)cn1	i	25	i	-9	i	i
Cn1c(=O)n(C)c2cc(NC(=O)COc3ccccc3)ccc21	i	x	i	-4	i	i
N#CCSc1ncnc2c1cnn2CCO	i	-18	i	-2	i	i
COc1ccccc1-c1nc2ccc(Cl)cc2c(=O)n1O	i	2	i	-1	i	i
COc1cc(C(C)=O)ccc1OCCN1CCC(Cc2ccccc2)CC1	i	37	i	-15	i	i
COc1ccc2nc(NC(=O)CCNC(=O)c3ccco3)sc2c1	x	x	x	x	x	i
O=C(O)CS(=O)CC(=O)Nc1cccc(C(F)(F)F)c1 (stereo unspecified)	i	46	i	-10	i	i
CC(C)(C)c1ccc(C2(C)NC(=O)N(CC(=O)NC3CCS(=O)(=O)C3)C2=O)cc1 (stereo unspecified)	x	x	x	x	x	i
C/C(Cl)=C\COc1cc(C)nc2c(Br)cccc12	i	-20	-7.5*	-16	i	i
N#Cc1c(N)oc(-c2ccc3c(c2)OCO3)c1-c1ccc2c(c1)OCO2	i	14	-6.8*	-11	i	i
CN1C(=O)NC(c2ccccc2[N+](=O)[O-])C2=C1CCCC2=O (stereo unspecified)	i	7	i	-15	6*	i
Cc1ccc(S(=O)(=O)NCC(=O)N(CC(=O)NCC2CCCO2)Cc2ccccc2Cl)cc1 (stereo unspecified)	i	35	i	-6	i	i
COc1ccc(Cn2c(C(C)C)nc3sc4ccccc4c(=O)c3c2=O)cc1	i	32	i	-6	i	i
Cc1ccc(C(=O)NN2C(=O)/C(=C/c3cn(C)c4ccccc34)SC2=S)cc1	x	14	x	x	x	i
O=C(Nc1nnc(-c2ccc(F)cc2)o1)c1cc(Cl)sc1Cl	23*	6	i	10*	i	i
COc1ccc2c(c1)C(C1C(=O)CCCC1=O)c1ccccc1O2 (stereo unspecified)	i	14	i	-9	i	i
